The structures appear in SMILES notation.

We go through 6 molecules from ChEMBL document CHEMBL1145471, “Small molecule regulators of autophagy identified by an image-based high-throughput screen” (Proc Natl Acad Sci U S A, 2007).

Common to all, as to format: functional
For assay [1], the system named is H4. The assay is described as follows: Increase in light chain 3-GFP+ autophagosome vesicle number per cell in human H4 cells at 12.7 uM after 24 hrs by high throughput fluorescence microscopy relative to control. In outline:
(§1)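 H4 cells stably expressing LC3-GFP were grown in DMEM with 10% FBS and 2 mM L-glutamine at 37°C, 5% CO2. They were exposed to each compound for 24 h, with DMSO as negative and rapamycin as positive control. Cells were then fixed in 4% paraformaldehyde and stained with 3 μg/ml DAPI. High-throughput fluorescence imaging scored LC3-GFP spot number, size and intensity, expressed relative to DMSO. Mean ± SD of triplicates; experiments repeated three times.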

For assay [2], the system named is H4. The assay is described as follows: Increase in light chain 3-GFP+ autophagosome vesicle area per cell in human H4 cells at 12.7 uM after 24 hrs by high throughput fluorescence microscopy relative to control.
The test system of assay [3] is H4. The assay is described as follows: Increase in light chain 3-GFP+ autophagosome vesicle intensity per cell in human H4 cells at 12.7 uM after 24 hrs by high throughput fluorescence microscopy relative to control.
Assay [4] deals with H4. Briefly: Induction of light chain 3-GFP level in human H4 cells at 12.7 uM after 24 hrs by high throughput fluorescence microscopy relative to control. The method in brief: (§2)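 H4 cells stably expressing LC3-GFP, grown in DMEM with 10% FBS, penicillin/streptomycin and 2 mM L-glutamine at 37°C, 5% CO2. Cells were seeded in 96-well plates and exposed to library compounds at 3–12 μM for 24 h, then fixed in 4% paraformaldehyde and stained with 3 μg/ml DAPI. LC3-GFP spot number, size and intensity were measured by high-throughput fluorescence microscopy and expressed relative to DMSO. Triplicates, mean ± SD.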

The subject of assay [5] is H4. Briefly: Increase in light chain 3-GFP+ autophagosome vesicle number per cell in human H4 cells at 8.9 uM after 24 hrs by high throughput fluorescence microscopy relative to control. In outline: as §2
Assay [6] concerns H4. Briefly: Increase in light chain 3-GFP+ autophagosome vesicle area per cell in human H4 cells at 8.9 uM after 24 hrs by high throughput fluorescence microscopy relative to control. The method in brief:
(§3)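 H4 cells stably expressing LC3-GFP, seeded in 96-well plates and exposed to compound for 24 h; screening concentrations were 3–12 μM, with rapamycin 0.22 μM and bafilomycin A1 0.40 μM. Cells fixed in 4% paraformaldehyde and stained with 3 μg/ml DAPI. Number, size and intensity of LC3-GFP spots measured by high-throughput fluorescence microscopy and expressed as percent of DMSO-treated wells. Rapamycin was the positive control. Triplicate wells, mean ± SD; experiments repeated three times.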

Assay [7] concerns H4. The assay is described as follows: Increase in light chain 3-GFP+ autophagosome vesicle intensity per cell in human H4 cells at 8.9 uM after 24 hrs by high throughput fluorescence microscopy relative to control. The method in brief:
as §1

Assay [8] relates to H4. The assay is described as follows: Induction of light chain 3-GFP level in human H4 cells at 8.9 uM after 24 hrs by high throughput fluorescence microscopy relative to control. The method in brief:
as §2

The subject of assay [9] is H4. The assay is described as follows: Increase in light chain 3-GFP+ autophagosome vesicle area per cell in human H4 cells at 11.3 uM after 24 hrs by high throughput fluorescence microscopy relative to control. In outline: (§4)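 H4 cells stably expressing LC3-GFP, seeded in 96-well plates and exposed to compound for 24 h; fixed in 4% paraformaldehyde, nuclei stained with 3 μg/ml DAPI. Automated fluorescence microscopy scored number, size and intensity of LC3-GFP spots; values expressed relative to DMSO-treated wells, rapamycin positive control. Triplicate wells, mean ± SD; experiments repeated three times.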

Assay [10] relates to H4. Briefly: Increase in light chain 3-GFP+ autophagosome vesicle number per cell in human H4 cells at 7.4 uM after 24 hrs by high throughput fluorescence microscopy relative to control. In outline:
(§5)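 H4 cells stably expressing LC3-GFP, kept in DMEM/10% FBS at 37°C, 5% CO2, were seeded in 96-well plates and exposed to compound for 24 h. Cells were then fixed in 4% paraformaldehyde and stained with 3 μg/ml DAPI. Automated fluorescence microscopy scored the number, size and intensity of LC3-GFP spots. Values are percent of DMSO wells, in triplicate, mean ± SD. Rapamycin served as positive control.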

In assay [11] the test system is H4. Briefly: Increase in light chain 3-GFP+ autophagosome vesicle intensity per cell in human H4 cells at 11.3 uM after 24 hrs by high throughput fluorescence microscopy relative to control. The method in brief:
as §4

In assay [12] the test system is H4. The assay is described as follows: Induction of light chain 3-GFP level in human H4 cells at 7.4 uM after 24 hrs by high throughput fluorescence microscopy relative to control. In outline: as §5
The subject of assay [13] is H4. Briefly: Increase in light chain 3-GFP+ autophagosome vesicle number per cell in human H4 cells at 3.8 uM after 24 hrs by high throughput fluorescence microscopy relative to control. The method in brief:
as §4

In assay [14] the test system is H4. Briefly: Increase in light chain 3-GFP+ autophagosome vesicle area per cell in human H4 cells at 3.8 uM after 24 hrs by high throughput fluorescence microscopy relative to control. In outline: as §4
Assay [15] relates to H4. The assay is described as follows: Increase in light chain 3-GFP+ autophagosome vesicle intensity per cell in human H4 cells at 3.8 uM after 24 hrs by high throughput fluorescence microscopy relative to control. The method in brief:
as §4

Assay [16] concerns H4. Briefly: Induction of light chain 3-GFP level in human H4 cells at 3.8 uM after 24 hrs by high throughput fluorescence microscopy relative to control. The method in brief: as §5
Assay [17] deals with H4. Briefly: Increase in light chain 3-GFP+ autophagosome vesicle number per cell in human H4 cells at 7.71 uM after 24 hrs by high throughput fluorescence microscopy relative to control. In outline:
as §1

Assay [18] relates to H4. Briefly: Increase in light chain 3-GFP+ autophagosome vesicle number per cell in human H4 cells at 4.8 uM after 24 hrs by high throughput fluorescence microscopy relative to control. In outline: as §5
Assay [19] has as its system H4. The assay is described as follows: Increase in light chain 3-GFP+ autophagosome vesicle area per cell in human H4 cells at 7.71 uM after 24 hrs by high throughput fluorescence microscopy relative to control. In outline:
as §3

Assay [20] relates to H4. Briefly: Increase in light chain 3-GFP+ autophagosome vesicle area per cell in human H4 cells at 4.8 uM after 24 hrs by high throughput fluorescence microscopy relative to control. The method in brief: as §4
Assay [21] deals with H4. The assay is described as follows: Increase in light chain 3-GFP+ autophagosome vesicle intensity per cell in human H4 cells at 7.71 uM after 24 hrs by high throughput fluorescence microscopy relative to control. The method in brief: as §1
The subject of assay [22] is H4. Briefly: Increase in light chain 3-GFP+ autophagosome vesicle intensity per cell in human H4 cells at 4.8 uM after 24 hrs by high throughput fluorescence microscopy relative to control. The method in brief: as §4
The subject of assay [23] is H4. Briefly: Induction of light chain 3-GFP level in human H4 cells at 4.8 uM after 24 hrs by high throughput fluorescence microscopy relative to control. The method in brief:
as §5

Assay [24] relates to H4. The assay is described as follows: Effect on FYVE-RFP+ vesicle intensity per cell in human H4 cells after 2 hrs relative to control. More on the design: concentration or dose not given beside the values. In outline:
(§6)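 H4 cells stably expressing FYVE-RFP (H4-FYVE), grown in DMEM with 10% FBS, penicillin/streptomycin and 2 mM L-glutamine at 37°C, 5% CO2, seeded in 96-well plates and exposed to compound. Fixed in 4% paraformaldehyde, nuclei stained with 3 μg/ml DAPI, FYVE-RFP+ vesicles quantified by high-throughput fluorescence microscopy against DMSO control. Triplicate wells, mean ± SD.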

Assay [25] concerns H4. Briefly: Effect on FYVE-RFP+ vesicle intensity per cell in human H4 cells after 4 hrs relative to control. More on the design: concentration or dose not given beside the values. In outline: as §6
Assay [26] deals with H4. Briefly: Effect on FYVE-RFP+ vesicle intensity per cell in human H4 cells after 8 hrs relative to control. More on the design: concentration or dose not given beside the values. In outline:
as §6

The test system of assay [27] is H4. The assay is described as follows: Increase in long-lived protein degradation in human H4 cells after 1 hr relative to control. More on the design: concentration or dose not given beside the values.
Assay [28] relates to H4. Briefly: Increase in long-lived protein degradation in human H4 cells after 2 hrs relative to control. More on the design: concentration or dose not given beside the values.
The test system of assay [29] is H4. The assay is described as follows: Increase in long-lived protein degradation in human H4 cells after 4 hrs relative to control. More on the design: concentration or dose not given beside the values.
Assay [30] concerns H4. The assay is described as follows: Increase in long-lived protein degradation in human H4 cells after 24 hrs relative to control. More on the design: concentration or dose not given beside the values.
Assay [31] concerns H4. The assay is described as follows: Induction of light chain 3-GFP level in human H4 cells at 7.71 uM after 24 hrs by high throughput fluorescence microscopy relative to control. In outline: as §2
Assay [32] deals with H4. The assay is described as follows: Increase in light chain 3-GFP+ autophagosome vesicle number per cell in human H4 cells at 6.8 uM after 24 hrs by high throughput fluorescence microscopy relative to control. In outline: as §1
Assay [33] deals with H4. The assay is described as follows: Increase in light chain 3-GFP+ autophagosome vesicle area per cell in human H4 cells at 6.8 uM after 24 hrs by high throughput fluorescence microscopy relative to control. In outline: as §3
Assay [34] deals with H4. Briefly: Increase in light chain 3-GFP+ autophagosome vesicle intensity per cell in human H4 cells at 6.8 uM after 24 hrs by high throughput fluorescence microscopy relative to control. The method in brief:
as §1

Assay [35] has as its system H4. The assay is described as follows: Induction of light chain 3-GFP level in human H4 cells at 6.8 uM after 24 hrs by high throughput fluorescence microscopy relative to control. The method in brief: as §2

For the molecule `C[C@@]12C(=O)OC(=O)[C@]1(C)[C@H]1CC[C@@H]2O1` [CANTHARIDIN], the Activity in the assay with H4 [1] is on record as 259.49%; with H4 [2] it was 332.84%; in the assay with H4 [3] it was 463.81%; with H4 [4] it was 24.47%.

Regarding `C[C@H]([C@H](C)N1CC(=O)NC(=O)C1)N1CC(=O)NC(=O)C1`, the Activity in the assay on H4 [5] is reported as 339.59%; in the assay on H4 [6] it was 402.47%; in the assay with H4 [7], 483.18%; with H4 [8], 45.03%.

For the molecule `C[C@@]1(CO)[C@H](O)CC[C@@]2(C)[C@H]1CC[C@H]1C[C@@H]3C[C@@]12CC[C@]3(O)CO` [APHIDICOLIN], the Activity in the assay on H4 [9] is recorded as 275.5%; in the assay on H4 [10], 216.53%; with H4 [11], 350.13%; in the assay with H4 [12] it was 73.06%.

Turning to `C/C=C(/C)C(=O)O[C@H]1C(C)=C2[C@H]([C@@H]1OC(=O)CCCCCCC)[C@@](C)(OC(C)=O)C[C@H](OC(=O)CCC)[C@@]1(O)[C@H]2OC(=O)[C@@]1(C)O` [THAPSIGARGIN], the Activity is recorded as 193.06% in the assay on H4 [13], 199.81% in the assay with H4 [14], 187.15% with H4 [15] and 63.77% in the assay with H4 [16].

`NCCNS(=O)(=O)c1cccc2cnccc12`: the Activity with H4 [17] amounted to 130.98%; in the assay with H4 [18] it was 181.04%; with H4 [19], 139.79%; with H4 [20], 172.66%; with H4 [21], 156.16%; in the assay on H4 [22], 15083%. Also, the Activity in the assay on H4 [23] was found to be 49.3%; in the assay with H4 [24], 102.35%; in the assay on H4 [25], 79.63%; in the assay on H4 [26], 83.01%; in the assay on H4 [27], 100.94%; in the assay on H4 [28] it was 91.55%. For the same molecule, the Activity with H4 [29] amounted to 96.55%; with H4 [30] it was 96.19%; in the assay on H4 [31], 96.7%.

With `COc1cc(/C=C/C(=O)CC(=O)/C=C/c2ccc(O)c(OC)c2)ccc1O` [CURCUMIN], the Activity is 59.32% in the assay with H4 [32], 228.38% in the assay with H4 [33], 249.22% in the assay on H4 [34] and 59.32% in the assay on H4 [35].
